From ChEMBL document CHEMBL1125259, “Lipophilic glycosyl phosphotriester derivatives of AZT: synthesis, NMR transmembrane transport study, and antiviral activity” (1991) come the findings set out here.

Common to all, as to type: functional
For test [1], the system named is CCRF-CEM. The experiment in a line: Concentration required to reduce the viability of uninfected cells (CEM-CL13) by 50% on day 22. The settings on record: Homo sapiens, 528 h, read-out: CD50 (the source's name). In short, it runs like this: (§1)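 CEM-C113 cells (1×10^5 cells/mL) were infected with HIV-1 LAV-Bru or mock-infected, with compound dilutions in triplicate, for at least 7 days. Medium with or without drug was renewed every 3–4 days for longer runs. MTT absorbance was read at 540 nm. CD50 = 50% reduction of mock-infected absorbance; ED50 = dose giving 50% protection from CPE. Values are averages of at least two experiments.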

For test [2], the target named is Human immunodeficiency virus type 1 reverse transcriptase (Human immunodeficiency virus 1) (UniProt Q72547). The experiment in a line: Compound ability to inhibit the production of HIV reverse transcriptase (RT) in culture supernatant of CEM-CL13 on at 15 days at a concentration 0.2 uM. The method in brief:
(§2)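 CEM-C113 cells in RPMI 1640 with 5% heat-inactivated FCS and polybrene (2 µg/mL) were plated at 1×10^5 cells/mL with compound in PBS, in triplicate, and infected with HIV-1 LAV-Bru. From day 7, every 3–4 days, fresh medium with or without drug was added and 50 µL supernatant was taken for RT microassay. The RT microassay used poly(rA)-oligo(dT) and (methyl-³H)dTTP for 1 h at 37 °C, with TCA precipitation, read as cpm/50 µL.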

For test [3] the target is unchanged. The experiment in a line: Compound ability to inhibit the production of HIV reverse transcriptase (RT) in preinfected PBL (peripheral blood lymphocytes) at 7 days at a concentration 1 uM. In short, it runs like this:
(§3)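 PBL were infected with HIV-1 for 1 h at 37 °C, washed twice, and resuspended in complete medium with 10% interleukin-2 and anti-human α-interferon (1000 units/mL). Cells were plated at 1×10^6 cells/well with or without compound. At each time point, 50 µL supernatant was taken for RT assay ([³H]dTTP incorporation, cpm).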

For test [4] the target is unchanged. The experiment in a line: Compound ability to inhibit the production of HIV reverse transcriptase (RT) in culture supernatant of CEM-CL13 on at 7 days at a concentration 1 uM. In short, it runs like this: as §2
The target is the same in test [5]. The experiment in a line: Compounds were evaluated for anti-RT activity by MTT dose and %protection was reported at 9 days of culture. The method in brief:
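HIV-1 was preincubated with compound at 25 µM for 60 min at 37 °C, pelleted, and added to CEM-C113 cells (1×10^5 cells/mL) for 60 min at 37 °C. Medium was then replaced without compound. At days 7 and 9, viability was read by MTT assay on 100 µL of cell suspension.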

Test [6] shares this target. As to the kind of experiment: Compound ability to inhibit the production of HIV reverse transcriptase (RT) in culture supernatant of CEM-CL13 on at 26 days at a concentration 0.2 uM. The method in brief:
as §2

Test [7] has as its system CCRF-CEM. The experiment in a line: Concentration required to reduce the viability of uninfected cells (CEM-CL13) by 50% on day 11. The settings on record: Homo sapiens, 264 h, read-out: CD50 (the source's name). In short, it runs like this: as §1
The target of test [8] is Human immunodeficiency virus type 1 reverse transcriptase (Human immunodeficiency virus 1) (UniProt Q72547). As to the kind of experiment: Percent inhibition evaluated for anti-RT activity at 9 days of culture. The arrangement: concentration or dose not given beside the values. The settings on record: concentration not given here. The method in brief:
(§4)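 HIV-1 (12 500 CCID50) was preincubated with compound at 25 µM final for 60 min at 37 °C, pelleted by ultracentrifugation and resuspended. RT was measured at once with poly(rA)-oligo(dT) and ³H-dTTP (1 h, 37 °C, cpm). Treated virus was then put on CEM-C113 cells for 60 min and replaced with compound-free medium. Supernatant RT was read at days 7 and 9.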

Test [9] shares this target. As to the kind of experiment: Compounds were evaluated for anti-RT activity at 7 days of culture. In short, it runs like this:
as §4

For test [10] the target is unchanged. As to the kind of experiment: Compound ability to inhibit the production of HIV reverse transcriptase (RT) in preinfected PBL (peripheral blood lymphocytes) at 10 days at a concentration 5 uM. In short, it runs like this:
as §3

Test [11] shares this target. As to the kind of experiment: Compound ability to inhibit the production of HIV reverse transcriptase (RT) in culture supernatant of monocytic U937 on at 11 days at a concentration 0.2 uM. In short, it runs like this:
(§5)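 HIV-1-infected monocytic U937 cultures were kept up to 14 days with compound. Supernatant RT activity was measured as for CEM-C113, as [³H] cpm/50 µL. % inhibition = 100 − 100 × (cpm of treated samples / cpm of control virus).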

For test [12] the target is unchanged. The experiment in a line: Compound ability to inhibit the production of HIV reverse transcriptase (RT) in culture supernatant of monocytic U937 on at 7 days at a concentration 0.2 uM. In short, it runs like this:
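HIV-1 LAV-Bru-infected U937 cultures run in complete RPMI 1640 (5% FCS, polybrene 2 µg/mL) at 37 °C with compound in triplicate. Culture supernatant (50 µL) sampled from day 7 for RT microassay: poly(rA)-oligo(dT), (methyl-3H)dTTP, Mg2+, pH 7.8, 1 h at 37 °C, TCA precipitation onto filters. Read as cpm/50 µL; % inhibition = 100 − 100 × treated/virus-control cpm.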

Test [13] has the same target. The experiment in a line: Compound ability to inhibit the production of HIV reverse transcriptase (RT) in preinfected PBL (peripheral blood lymphocytes) at 10 days at a concentration 1 uM. The method in brief:
as §3

For test [14] the target is unchanged. As to the kind of experiment: Percent inhibition measured as the production of HIV reverse transcriptase (RT) in culture supernatant of monocytic U937 on at 11 days at a concentration 0.2 uM. In short, it runs like this:
as §5

For test [15] the target is unchanged. The experiment in a line: Percent inhibition measured as the production of HIV reverse transcriptase (RT) in culture supernatant of monocytic U937 on at 14 days at a concentration 0.2 uM. In short, it runs like this:
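U937 cells in RPMI 1640 with 5% heat-inactivated FCS, penicillin, streptomycin and polybrene (2 μg/mL), 37 °C, 5% CO2. Infected with HIV-1 LAV-Bru; compounds diluted in PBS. 50 μL supernatant aliquots were assayed for RT: 1 h, 37 °C, pH 7.8, Mg2+, poly(rA)-oligo(dT), [3H]dTTP, TCA-pyrophosphate stop, filter counting. % inhibition = 100 − 100 × (treated cpm / virus-control cpm).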

Test [16] has the same target. As to the kind of experiment: Compound ability to inhibit the production of HIV reverse transcriptase (RT) in culture supernatant of monocytic U937 on at 14 days at a concentration 0.2 uM. The method in brief:
as §5

Test [17] has the same target. As to the kind of experiment: Compound ability to inhibit the production of HIV reverse transcriptase (RT) in culture supernatant of monocytic U937 on at 14 days at a concentration 5 uM. In short, it runs like this:
as §5

Test [18] has the same target. The experiment in a line: Compound ability to inhibit the production of HIV reverse transcriptase (RT) in culture supernatant of CEM-CL13 on at 22 days at a concentration 5 uM. In short, it runs like this: as §2
For test [19] the target is unchanged. The experiment in a line: Compound ability to inhibit the production of HIV reverse transcriptase (RT) in preinfected PBL (peripheral blood lymphocytes) at 21 days at a concentration 1 uM. In short, it runs like this:
as §3

Test [20] has the same target. As to the kind of experiment: Compound ability to inhibit the production of HIV reverse transcriptase (RT) in culture supernatant of monocytic U937 on at 11 days at a concentration 5 uM. The method in brief: as §5
Test [21] shares this target. As to the kind of experiment: Compound ability to inhibit the production of HIV reverse transcriptase (RT) in culture supernatant of CEM-CL13 on at 7 days at a concentration 5 uM. The method in brief: as §2
The target is the same in test [22]. As to the kind of experiment: Compound ability to inhibit the production of HIV reverse transcriptase (RT) in culture supernatant of CEM-CL13 on at 15 days at a concentration 5 uM. The method in brief:
as §2

For orientation: inhibition means the percentage by which the read-out fell short of the control. As to `CCCCCCCCCCCCCCCCOP(=O)(OC[C@H]1OC(O)[C@@H](O)[C@@H](O)[C@@H]1O)OC[C@H]1OC(n2cc(C)c(=O)[nH]c2=O)C[C@@H]1N=[N+]=[N-]` (stereo partly specified), the CC50 in the test on CCRF-CEM [1] was found to be 2.5 µM; with CCRF-CEM [7], 2.6 µM. In addition, the Activity (c.p.m. 50ul-1) in [2] was found to be 1700; in [3], 9320; in test [4] it was 2000; in test [6], 73000; in [9] it was 18000; in test [10], 28000. Besides, the Activity (c.p.m. 50ul-1) in [11] turned out to be 227000; in test [12], 251000; in [13], 71500; in test [16], 27000. The compound also returned a Protection in [5] of 18%. Besides, the inhibition was determined as 68% in [8], 0% in test [14] and 0% in [15].

For `Cc1cn([C@H]2C[C@H](N=[N+]=[N-])[C@@H](COP(=O)(O)OC[C@H]3OC(O)[C@H](O)[C@@H](O)[C@@H]3O)O2)c(=O)[nH]c1=O` (stereo partly specified), the CC50 in the test on CCRF-CEM [1] and in the test with CCRF-CEM [7] was 35 µM each time. The Activity (c.p.m. 50ul-1) in test [2] amounted to 750; in test [3], 1010; in test [17], 31400; in test [18], 1500; in [6], 65000; in [19] it was 16100. The Activity (c.p.m. 50ul-1) in test [9] worked out at 19000; in test [20], 211000; in test [21], 1100; in [22] it was 400; in [10] it was 798; in test [13] it was 771. In [5], the Protection was found to be 13%. Further, in test [8], the inhibition was found to be 10%.

As for `Cc1cn([C@H]2C[C@H](N=[N+]=[N-])[C@@H](COP(=O)(O)OCCO[C@H]3O[C@H](CO)[C@@H](O)[C@H](O)[C@@H]3O)O2)c(=O)[nH]c1=O`, the CC50 with CCRF-CEM [1] and in the test on CCRF-CEM [7] was 28 µM throughout. Further, the Activity (c.p.m. 50ul-1) is 2600 in test [2]; 923 in [3]; 23000 in test [17]; 5500 in test [18]; 70000 in test [6]; 21300 in [19]. Besides, the Activity (c.p.m. 50ul-1) turned out to be 47000 in test [9]; 192000 in test [20]; 1670 in test [21]; 852 in test [22]; 1100 in test [10]; 4400 in [13]. This compound also yielded a Protection in test [5] of 12%. Moreover, the inhibition in test [8] was determined as 0%.

With `Cc1cn([C@H]2C[C@H](N=[N+]=[N-])[C@@H](COP(=O)(O)OC[C@H]3OC(O)[C@@H](O)[C@@H](O)[C@@H]3O)O2)c(=O)[nH]c1=O` (stereo partly specified), the CC50 is 24 µM with CCRF-CEM [1] and 28 µM in the test with CCRF-CEM [7]. Besides, the Activity (c.p.m. 50ul-1) in [2] was found to be 1700; in test [3], 943; in test [17] it was 24000; in test [18], 12000; in test [6] it was 85000; in [19], 33100. For the same compound, the Activity (c.p.m. 50ul-1) in [9] stood at 24000; in [20] it was 193000; in [21], 1500; in [22] it was 1300; in test [10], 936; in test [13], 3130. In test [5], this compound came in with a Protection of 22%. Moreover, in test [8], the inhibition turned out to be 0%.

Turning to `CCCCCCCCCCCCCCCCOP(=O)(OC[C@H]1OC(O)[C@H](O)[C@@H](O)[C@@H]1O)OC[C@H]1OC(n2cc(C)c(=O)[nH]c2=O)C[C@@H]1N=[N+]=[N-]` (stereo partly specified), the CC50 in the test on CCRF-CEM [1] was determined as 3.2 µM; in the test with CCRF-CEM [7] it was 3 µM. Also, the Activity (c.p.m. 50ul-1) in [2] was found to be 1600; in test [3] it was 3490; in test [4], 2600; in test [6], 64000; in test [19], 71100; in test [9] it was 8000. The Activity (c.p.m. 50ul-1) was determined as 36400 in test [10]; 178000 in test [11]; 237000 in test [12]; 26300 in test [13]; 16000 in test [16]. Besides, the Protection in test [5] came to 52%. Moreover, the results for the inhibition in test [8], in [14] and in test [15] were 58%, 0% and 14%, respectively.

Turning to `CCCCCCCCCCCCCCCCOP(=O)(OCCO[C@H]1O[C@H](CO)[C@@H](O)[C@H](O)[C@@H]1O)OCC1OC(n2cc(C)c(=O)[nH]c2=O)CC1N=[N+]=[N-]` (stereo partly specified), the CC50 turned out to be 3.4 µM in the test with CCRF-CEM [1] and 28 µM with CCRF-CEM [7]. Moreover, the Activity (c.p.m. 50ul-1) in [2] amounted to 2400; in [3], 30200; in test [4], 6000; in test [6], 61000; in [9], 81000; in test [11] it was 131000. The Activity (c.p.m. 50ul-1) in test [12] was 343000; in test [13], 60200; in test [16] it was 30000. The compound further displayed a Protection in [5] of 4%. Besides, the inhibition in [8] is 0%; in test [14], 9%; in [15], 0%.
